A selection: hits, their analogues and other compounds. The true share with any hit is near 2.3%.
TRPC6 act = activators of mouse TRPC6 channel; B-score at 10 µM; Q61143; HEK293-TRPC6 membrane potential dye fluorescence; active compounds read high; 310,000 tested, 0.13% active; AID 2550;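 active = B-score of the integrated fluorescence ratio above library mean plus 3 SD, and starting fluorescence ratio within library mean plus 5 SD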;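 also: higher score means more depolarization so channel activation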
Target sequence (Q61143 whole entry, looked up): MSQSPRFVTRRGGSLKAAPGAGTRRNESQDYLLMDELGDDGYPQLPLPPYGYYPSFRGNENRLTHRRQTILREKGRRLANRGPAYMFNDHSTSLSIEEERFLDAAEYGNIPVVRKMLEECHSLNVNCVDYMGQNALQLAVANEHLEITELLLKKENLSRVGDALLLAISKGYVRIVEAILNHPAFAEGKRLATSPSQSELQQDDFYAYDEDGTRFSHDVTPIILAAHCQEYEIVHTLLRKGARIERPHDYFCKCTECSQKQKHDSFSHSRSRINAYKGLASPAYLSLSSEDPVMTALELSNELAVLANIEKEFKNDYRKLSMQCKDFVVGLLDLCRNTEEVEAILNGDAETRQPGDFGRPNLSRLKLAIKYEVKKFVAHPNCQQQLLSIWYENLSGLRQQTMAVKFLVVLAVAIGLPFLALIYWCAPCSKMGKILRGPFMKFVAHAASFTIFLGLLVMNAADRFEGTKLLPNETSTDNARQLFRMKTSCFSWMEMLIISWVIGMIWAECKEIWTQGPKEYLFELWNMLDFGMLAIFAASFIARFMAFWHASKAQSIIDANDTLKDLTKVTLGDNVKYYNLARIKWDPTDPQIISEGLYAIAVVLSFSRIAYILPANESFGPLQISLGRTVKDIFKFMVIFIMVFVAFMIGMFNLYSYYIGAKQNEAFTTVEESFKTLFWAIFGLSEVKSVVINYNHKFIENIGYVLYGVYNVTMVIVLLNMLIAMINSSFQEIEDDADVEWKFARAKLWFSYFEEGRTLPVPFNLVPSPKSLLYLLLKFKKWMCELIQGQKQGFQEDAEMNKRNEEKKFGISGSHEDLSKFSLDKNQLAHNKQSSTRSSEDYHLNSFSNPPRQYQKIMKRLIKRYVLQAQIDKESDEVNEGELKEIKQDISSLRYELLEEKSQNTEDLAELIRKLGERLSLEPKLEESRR
TRPC4 potent = allosteric potentiators of mouse TRPC4 channel; Q9QUQ5; AID 2227; B-score at 10 µM; 310,000 tested, 0.42% active; HEK293 TRPC4beta/mu-opioid, DAMGO EC20, Fluo-4 Ca2+ flux; active compounds read high;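 active = B-score of calcium response area above 5 SD of library B-scores, with initial fluorescence ratio within 5 SD of library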
TRPC6 inh = inhibitors of mouse TRPC6 channel. Q61143. HEK293-TRPC6, membrane potential dye, ACh-evoked depolarization; active compounds read low. B-score at 10 µM. 310,000 tested, 1.1% active. AID 2553;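 active = B-score under library mean minus 3 SD, initial fluorescence not abnormally high, positive integrated signal ratio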;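 also: B-score derived from integrated fluorescence ratio over the kinetic read; more negative B-score means stronger inhibition of depolarization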
TRPC4 block = inhibitors of mouse TRPC4 channel. HEK293 TRPC4beta/mu-opioid, DAMGO-evoked Fluo4 calcium flux; active compounds read low. B-score at 10 µM. 300,000 tested, 0.39% active. AID 2247;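 active = B-score over 3 SD under the library average, no early fluorescence shift, positive overall ratio signal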
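Signal: kinetic Fluo4 fluorescence imaging of calcium influx. Material: stable TRPC4beta/mu-opioid receptor HEK293 cells. Probe or stimulus: DAMGO in two steps, submaximal then maximal.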
TRPC4 act = TRPC4 (mouse) channel activation; AID 2237; 310,000 tested, 0.49% active; Q9QUQ5; HEK293 TRPC4beta/mu-opioid, Fluo4 calcium fluorescence; active compounds read high; B-score at 10 µM;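 active = B-score above 5 SD of library B-scores, and initial fluorescence ratio not above library mean plus 5 SD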;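 also: positive B-score marks a calcium rise read as TRPC4 activation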
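Assay system: HEK293 cells stably co-expressing mouse TRPC4beta and mu-opioid receptor / Timing: Fluo4 dye loading 45 min at room temperature, 110 s recording / Signal: Fluo4 calcium-sensitive dye fluorescence, kinetic, 1 Hz baseline / Read-out: integrated baseline-normalised fluorescence ratio, converted to per-well B score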
TRPC4 spec 2 = second check of whether TRPC6 inhibitors also affect mouse TRPC4 | shares compounds with TRPC6 inh | AID 2776 | HEK293 TRPC4/MOR, membrane potential dye fluorescence; channel activated by saturating DAMGO dose | 920 tested, 42% active | inhibition, % at 10 µM;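 active = compounds whose fluorescence signal differed from control wells by over 3 SD, either direction, in both duplicate plates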
TRPC4 spec = tests whether TRPC6 inhibitors also affect mouse TRPC4; shares compounds with TRPC6 inh; HEK293 TRPC4/mu-opioid, membrane potential fluorescence; activity change, negative = inhibition, % at 10 µM; 920 tested, 61% active; AID 2777;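 active = rise or fall in signal beyond 3 SD of buffer-only wells in both replicate plates, either sign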;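 also: integrated kinetic ratio of fluorescence range over baseline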
HEK293 MPD ctr 2-1 = second check of TRPC6 inhibitor effects in parental HEK293 cells. shares compounds with TRPC6 inh. parental HEK293 membrane potential dye fluorescence; maximal acetylcholine challenge after compound addition. signal change vs control, % at 10 µM. 920 tested, 31% active. AID 2779;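 active = membrane potential signal moving either way by over 3 SD of the maximum-effect control, in both duplicate plates, meaning non-specific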
HEK293 MPD ctr-1 = parental HEK293 nonspecific activity of TRPC6 inhibitors | shares compounds with TRPC6 inh | membrane potential signal change, % at 10 µM | parental HEK293 membrane potential dye fluorescence | 920 tested, 60% active;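 active = membrane potential signal shifting up or down by more than 3 SD of buffer-only wells, on both duplicate plates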
HEK293 MPD ctr-2 = checks TRPC6 modulator effects in parental HEK293 cells | shares compounds with TRPC6 inh | membrane potential dye fluorescence | membrane potential signal change, % at 10 µM | 2,400 tested, 51% active | AID 488924;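 active = membrane potential signal moves up or down beyond 5 SD from buffer-only wells, on both duplicate plates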
HEK293 MPD ctr 2-2 = second check of TRPC6 modulator effects in parental HEK293 cells. membrane potential dye fluorescence; after compound, maximal acetylcholine stimulation. shares compounds with TRPC6 inh. AID 488926. inhibition, % at 10 µM. 2,400 tested, 14% active;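 active = membrane potential signal drops by more than 5 SD from the mean control signal, in both duplicate plates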
TRPC4/MOR mod = selectivity of TRPC6 modulators against mouse TRPC4. shares compounds with TRPC6 inh. HEK293 TRPC4/mu-opioid, membrane potential fluorescence. percent change from control (negative = decrease, positive = increase), % at 10 µM. 2,400 tested, 69% active. AID 488927;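 active = membrane potential signal moved up or down beyond 5 SD of buffer control wells, in both duplicate plates, actives on both sides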
TRPC4/MOR inh 2 = second check of whether TRPC6 modulators also affect mouse TRPC4. shares compounds with TRPC6 inh. 2,400 tested, 55% active. inhibition, % at 10 µM. HEK293 TRPC4/mu-opioid, membrane potential dye fluorescence; stimulated with maximal-effect DAMGO. AID 488928;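 active = drop in membrane potential signal beyond 5 SD of the control wells in both duplicate plates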;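 also: TRPC4 counter screen for TRPC6 hits run under conditions tuned for TRPC6 not TRPC4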
TRPC6 inh conf = confirmation of mouse TRPC6 inhibitors. 3,300 tested, 43% active. shares compounds with TRPC6 inh. inhibition, % at 10 µM. AID 488960. HEK293-TRPC6, membrane potential dye, ACh-evoked depolarization;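 active = fluorescence ratio falls more than 5 SD below the full-stimulation control mean, in both duplicate runs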;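 also: integrated fluorescence ratio of peak minus minimum over baseline after agonist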
TRPC6 act conf = confirmation of mouse TRPC6 activators | shares compounds with TRPC6 inh | HEK293-TRPC6 membrane potential dye fluorescence, FDSS | activation, % at 10 µM | 2,800 tested, 11% active | AID 488961;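 active = ratio signal rise beyond 5 SD above unstimulated control wells' mean, seen in both duplicate runs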
Each line names hits and unclear results; the compound was inactive in the other large screens (follow-up assays come after a bar, where shown).

CC(C)CC[n+]1ccccc1/C=C/c1ccc(N(C)C)cc1	TRPC6 inh -5.8, TRPC4 act 66 | HEK293 MPD ctr-2 719% | HEK293 MPD ctr 2-2 113% | TRPC4/MOR mod 115% | TRPC4/MOR inh 2 inactive | TRPC6 inh conf 68%
Cc1sc2cc3c(c(C(=O)c4ccccc4)[n+]2c1C)-c1cccc2cccc-3c12	TRPC6 inh -8.6, TRPC4 block -6 | TRPC4 spec 2 inactive | TRPC4 spec -28% | HEK293 MPD ctr 2-1 inactive | HEK293 MPD ctr-1 -502% | TRPC6 inh conf inactive | TRPC6 act conf inactive
COc1cccc(/C=C/C(=O)NCc2ccc3c(c2)OCO3)c1	none
CCc1cc(C(c2ccc(OC)c(OC)c2)N2CCOCC2)c(NC(=O)c2ccccc2)s1 (configuration not stated)	none
OCCNc1nc(Nc2ccccc2)nc2ccccc12	TRPC6 inh -9.64 | TRPC4 spec 2 32.5% | TRPC4 spec -21.7% | HEK293 MPD ctr 2-1 inactive | HEK293 MPD ctr-1 -224.5% | TRPC6 inh conf 69.4% | TRPC6 act conf inactive

Assay outcomes (PubChem)
